Active and inactive are the calls of the source. The rule behind the calls is not given here.

Assay [1] has as its system HUVEC. Description: Antiinflammatory activity in HUVEC assessed as downregulation of LPS-induced IL6 mRNA expression at 0.8 to 100 uM by qRT-PCR method. The following applies: Homo sapiens. It is filed as functional, cell-based. The method, boiled down:
(§1)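 HUVEC cells grown in DMEM with 10% FBS, streptomycin and penicillin, at 37 °C in humidified 5% CO2. Drug groups received 0.8, 4, 20 or 100 μM drug plus 10 μg/mL LPS. Model group got medium plus LPS, controls got medium only, n = 3 per group. Cells harvested after varying times for cytokine mRNA measurement. Mean ± SD of three independent experiments.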

For assay [2], the system named is HUVEC. Briefly: Antiinflammatory activity in HUVEC assessed as downregulation of LPS-induced IL1 mRNA expression at 0.8 to 100 uM by qRT-PCR method. The assay is classed as functional, cell-based. The following applies: Homo sapiens. The method, boiled down:
as §1
For orientation: Real-time PCR tracks product formation cycle by cycle.

In assay [3] the test system is HUVEC. Description: Antiinflammatory activity in LPS stimulated HUVEC assessed as upregulation of IL10 mRNA expression at 0.8 to 100 uM by qRT-PCR method. It is filed as functional, cell-based. The following applies: Homo sapiens. An outline of the steps: as §1
For the next assay, the system named is HeLa. Description: Cytotoxicity against human HeLa cells after 72 hrs by MTT assay. (Formazan colour is commonly taken as a measure of viable cells.)
For another assay, the system named is HepG2. Briefly: Cytotoxicity against human HepG2 cells after 72 hrs by MTT assay. The note with it: HepG2, 72 h.
In the next assay the test system is A549. Description: Cytotoxicity against human A549 cells after 72 hrs by MTT assay. The following applies: A549, 72 h.
A further assay deals with K562. Briefly: Cytotoxicity against human K562 cells after 72 hrs by MTT assay. The following applies: K562, 72 h.
In another assay the test system is HCT-116. Description: Cytotoxicity against human HCT116 cells after 72 hrs by MTT assay. The following applies: HCT-116, 72 h.
For assay [4], the system named is HUVEC. Description: Antiinflammatory activity in HUVEC assessed as downregulation of LPS-induced IFN-gamma mRNA expression at 0.8 to 100 uM by qRT-PCR method. It is filed as functional, cell-based. The following applies: Homo sapiens. The method, boiled down: as §1
For another assay, the species on record is Bos taurus. Description: Inhibition of calf thymus topoisomerase 1 assessed as decrease in relaxation of supercoiled pBR322 DNA at 100 uM after 30 mins by agarose gel electrophoresis. An outline of the steps:
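Calf-thymus topoisomerase I relaxation of negatively supercoiled pBR322. Supercoiled and relaxed DNA bands resolved. Test concentration 100 μM. Hydroxycamptothecine served as positive control.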

Turning to `O=C(/C=C/c1ccc(O)cc1)C1=C(O)C(Cc2c(O)c(O[C@@H]3O[C@H](CO)[C@@H](O)[C@H](O)[C@H]3O)c(O)c3c(=O)c(O[C@@H]4O[C@H](CO)[C@@H](O)[C@H](O)[C@H]4O)c(-c4ccc(O)cc4)oc23)=C(O)[C@@](O)(C2O[C@H](CO)[C@@H](O)[C@H](O)[C@H]2O)C1=O` (stereo partly drawn), the outcome with HUVEC [1] and in the assay on HUVEC [2] was Active. For the same compound, the Activity result in the assay on HUVEC [3] is “Dose-dependent effect”.

In general, IC50 refers to the point on the concentration scale where inhibition reaches its midpoint. Lower therefore signals inhibition by little substance. Turning to `CC(=O)O[C@H]1C(=O)[C@@]2(C)[C@H]([C@H](OC(=O)c3ccccc3)[C@]3(O)C[C@H](OC(=O)[C@H](O)[C@@H](NC(=O)c4ccccc4)c4ccccc4)C(C)=C1C3(C)C)[C@]1(OC(C)=O)CO[C@@H]1C[C@@H]2O` [PACLITAXEL], the IC50 in the assay on HeLa was 1.7 µM; with HepG2, 6.7 µM; in the assay on A549, 5.5 µM; in the assay on K562 it was 2.7 µM; in the assay on HCT-116, 3.3 µM.

Consider `O=C(/C=C/c1ccc(O)cc1)C1=C(O)C(C2C3=C(O)[C@@](O)(C4O[C@H](CO)[C@@H](O)[C@H](O)[C@H]4O)C(=O)C(C(=O)/C=C/c4ccc(O)cc4)=C3O[C@@H]2[C@@H](O)[C@H](O)[C@H](O)CO)=C(O)[C@@](O)(C2O[C@H](CO)[C@@H](O)[C@H](O)[C@H]2O)C1=O` (stereo partly drawn), for which the Activity entry with HUVEC [1], in the assay with HUVEC [2], in the assay on HUVEC [3] and in the assay with HUVEC [4] was “Dose-dependent effect” each time. Also, in the assay filed under Bos taurus, the inhibition entry is “Active”.

These data come from ChEMBL document CHEMBL4000168, “Carthorquinosides A and B, Quinochalcone C-Glycosides with Diverse Dimeric Skeletons from Carthamus tinctorius” (J Nat Prod, 2016).
